From PubChem
TNF necrop inh: inhibitors of TNF-alpha induced necroptosis in Jurkat FADD-/- cells. Jurkat FADD-/- TNF necroptosis rescue, ATP luminescence, 24 h; 0 = TNF only, 100 = no-TNF cells. activation (protection from cell death), % at 10 µM. AID 463075. hit rate 0.068% among 220,000;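 active = activation, meaning protection from cell death, of at least 50% relative to plate controls; inactive = activation below 50%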;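 note: necroptosis triggered by 40 ng/mL TNF-alpha added together with compound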
p97 ATPase inh: human p97 ATPase inhibition. P55072. recombinant p97 ATPase, Kinase-Glo ATP luminescence, 3 h. inhibition, % at 8 µM. hit rate 0.42% among 220,000; in the data active = inhibition above about 15%
Target sequence (P55072 whole entry, looked up): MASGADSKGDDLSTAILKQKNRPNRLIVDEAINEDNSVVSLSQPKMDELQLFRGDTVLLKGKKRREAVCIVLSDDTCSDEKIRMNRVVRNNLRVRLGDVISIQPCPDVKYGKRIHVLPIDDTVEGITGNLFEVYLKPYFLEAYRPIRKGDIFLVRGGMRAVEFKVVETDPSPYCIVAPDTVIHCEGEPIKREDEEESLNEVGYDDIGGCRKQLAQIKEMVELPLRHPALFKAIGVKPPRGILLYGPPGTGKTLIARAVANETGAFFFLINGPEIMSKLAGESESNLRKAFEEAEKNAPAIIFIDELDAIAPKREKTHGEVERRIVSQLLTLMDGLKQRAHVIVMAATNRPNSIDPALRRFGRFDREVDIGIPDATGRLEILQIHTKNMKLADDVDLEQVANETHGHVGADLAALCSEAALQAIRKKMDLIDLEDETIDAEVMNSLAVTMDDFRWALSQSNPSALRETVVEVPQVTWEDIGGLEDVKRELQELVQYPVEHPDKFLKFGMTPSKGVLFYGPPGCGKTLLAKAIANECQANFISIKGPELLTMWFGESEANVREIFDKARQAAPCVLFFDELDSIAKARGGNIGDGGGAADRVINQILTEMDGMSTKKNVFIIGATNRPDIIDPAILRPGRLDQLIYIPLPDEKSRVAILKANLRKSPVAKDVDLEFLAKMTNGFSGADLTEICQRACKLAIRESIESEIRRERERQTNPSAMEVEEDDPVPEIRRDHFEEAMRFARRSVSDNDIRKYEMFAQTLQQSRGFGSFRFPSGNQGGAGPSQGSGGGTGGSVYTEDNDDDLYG
zVAD death inh: blocks zVAD induced death of L929 cells | L929 zVAD necroptosis rescue, ATP luminescence, 24 h; with zVAD 60 µM | viability rescue, % at 10 µM | hit rate 0.38% among 220,000 | AID 1377;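 active = activation, scaled between plate controls, above about 75%, limit read from the data; inactive = activation under that limit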
RBBP9 inh: inhibitors of human serine hydrolase RBBP9; O75884; recombinant RBBP9, FP-Rh probe fluorescence polarization; inhibition, % at 7.94 µM; hit rate 0.2% among 220,000;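 active = inhibition above the campaign mean of all tested compounds plus 3 SD, cut at about 14% in these data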
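System: RBBP9 protein / Buffer or medium: Tris/NaCl buffer pH 8.0 with 0.1% Pluronic / Probe or stimulus: Serine-hydrolase probe FP-Rh, 375 nM pre-mixing / Dosing: 7.94 µM single dose, 0.794% DMSO / Times: enzyme-compound preincubation 30 min, then probe labeling 45 min, 25 °C / Technique: fluorescence polarization (mP), excitation 525 nm, emission 598 nm / Replication: singlicate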
PfM18AAP inh: PfM18AAP enzyme inhibition | recombinant PfM18AAP, H-Glu-NHMec fluorogenic cleavage | inhibition, % at 7.35 µM | hit rate 1.2% among 290,000 | AID 1822;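 active = inhibition above the campaign mean inhibition over all tested compounds plus 3 SD, cut at about 28% in these data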
Wee1 degr inh: blocks degradation of human Wee1 kinase; P30291; HeLa Luc-Wee1K328M stability, luciferase luminescence; 100% = proteasome inhibitor MG132 effect; reporter increase, % at 5 µM; hit rate 1.2% among 220,000; AID 1321;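 active = activation above the mean of all tested compounds plus 3 SD, set per screening run, cut at about 8.8% in these data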;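 note: cells exposed to compound for 20 h before luminescence read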
Wee1 degr conf: confirmation of human Wee1 degradation inhibitors; shares compounds with Wee1 degr inh; HeLa Luc-Wee1K328M degradation, luminescence; vehicle 0%, proteasome-blocked wells 100%; activation, % at 5 µM; hit rate 4% among 1,100; AID 1410; in the data active = activation above about 8.9%
Of the large screens only hits and unclear results are named; the others gave an inactive call (follow-up assays come after a bar, where shown). Hits are enriched below; roughly 2.7% of the tested compounds scored in any of these assays.

Nc1ncc(Br)cc1S(=O)(=O)NCCC(=O)N1CCN(c2ccccc2)CC1	none (no result: TNF necrop inh, p97 ATPase inh, zVAD death inh, RBBP9 inh, Wee1 degr inh)
COc1ccc(N(CC(=O)Nc2c(C)n(C)n(-c3ccccc3)c2=O)S(=O)(=O)c2ccc(C)cc2)cc1OC	none (no result: TNF necrop inh, p97 ATPase inh, zVAD death inh, RBBP9 inh, Wee1 degr inh)
O=C(NC1CCN(Cc2nnnn2CCc2ccccc2)CC1)c1ccccc1F	Wee1 degr inh 12 | Wee1 degr conf inactive
COc1ccc(N2CCN(C3CCCN(C(=O)C4=C(C)OCCO4)C3)CC2)cc1 (centres undefined)	none (no result: TNF necrop inh, p97 ATPase inh, zVAD death inh, RBBP9 inh, Wee1 degr inh)
O=C(NC1CCOCC1)C1CCC(=O)N(CCc2cccc(F)c2)C1 (centres undefined)	none (no result: TNF necrop inh, p97 ATPase inh, zVAD death inh, RBBP9 inh, Wee1 degr inh)
FC(F)(F)c1ccc(NC(=S)NCc2ccccc2)cc1	Wee1 degr inh 19 | Wee1 degr conf inactive
CC(C1CC1)N(Cc1ccccc1)C(=O)NC(=O)c1ccc(F)cc1 (centres undefined)	Wee1 degr inh 34 | Wee1 degr conf inactive
CN(Cc1c(F)cccc1Cl)c1ccc(S(=O)(=O)N2CCOCC2)cn1	Wee1 degr inh 12 | Wee1 degr conf inactive
COCCn1c(SCC(=O)Nc2ccc(F)cc2)nc2c(oc3ccccc32)c1=O	Wee1 degr inh 11 | Wee1 degr conf inactive
CCCCCSc1nc(O)cc(=O)[nH]1	none
C=CCn1c(=S)sc2c(=O)[nH]cnc21	none
O=C(NC(=S)Nc1ccc(S(=O)(=O)Nc2ncccn2)cc1)c1ccc(Br)cc1	none
NC(=O)C1=C[C@H](c2csc3ccccc23)C[C@H](OCCCCO)O1	Wee1 degr inh 11 | Wee1 degr conf inactive
O=C(Nc1ccccc1)Nc1cc(OCC(F)(F)F)cc(OCC(F)(F)F)c1	Wee1 degr inh 14 | Wee1 degr conf inactive
CCC1CCC(NC(=O)Nc2cccc(OC)c2)CC1 (centres undefined)	Wee1 degr inh 16 | Wee1 degr conf inactive
O=C(Cc1ccccc1)NNS(=O)(=O)c1ccccc1[N+](=O)[O-]	none (no result: TNF necrop inh, p97 ATPase inh, zVAD death inh, RBBP9 inh, Wee1 degr inh)
CCOC(=O)c1ccccc1NC(=O)CN(c1ccc(OCC)cc1)S(C)(=O)=O	Wee1 degr inh 12 | Wee1 degr conf inactive
COc1cc(SC)ccc1C(=O)Nc1ccc2c(c1)OCO2	Wee1 degr inh 13 | Wee1 degr conf inactive
CCn1nc(C)c(CN2CCCC(CNS(=O)(=O)c3ccc(OC)cc3)C2)c1C (centres undefined)	none (no result: TNF necrop inh, p97 ATPase inh, zVAD death inh, RBBP9 inh, Wee1 degr inh)
Cc1ccc2nc(NC(=O)COC(=O)c3ccco3)sc2c1	Wee1 degr inh 11 | Wee1 degr conf inactive
Cc1cc(C)c(S(=O)(=O)c2ccc(Cl)cc2)c(=O)[nH]1	none (no result: TNF necrop inh, p97 ATPase inh, zVAD death inh, RBBP9 inh, Wee1 degr inh)
CCOc1ccc(N(CC(=O)N2CCN(c3ccc(F)cc3)CC2)S(=O)(=O)c2c(C)noc2C)cc1	none (no result: TNF necrop inh, p97 ATPase inh, zVAD death inh, RBBP9 inh, Wee1 degr inh)
O=C1CC(N2CCN(S(=O)(=O)c3ccc(Cl)cc3)CC2)C(=O)N1CCc1ccccc1 (centres undefined)	none
CCOc1ccc(NC(=S)Nc2ccc(OCc3ccccc3)cc2)cc1	Wee1 degr inh 16 | Wee1 degr conf inactive
CCOc1ccc(/C(C)=N/NC(=O)c2nnn(-c3nonc3N)c2-c2cccs2)cc1	none (no result: TNF necrop inh, p97 ATPase inh, zVAD death inh, RBBP9 inh, Wee1 degr inh)
CCOc1ccc(CC(=O)NNC(=S)NC)cc1	Wee1 degr inh 14 | Wee1 degr conf inactive
CC1=C(C(=O)OCc2ccccc2)C(c2ccccc2[N+](=O)[O-])NC(=O)N1C (centres undefined)	none (no result: TNF necrop inh, p97 ATPase inh, zVAD death inh, RBBP9 inh, Wee1 degr inh)
CC(C)NS(=O)(=O)c1ccc(OCC(=O)N2CCc3ccccc3C2)cc1	Wee1 degr inh 13 | Wee1 degr conf inactive
CCOc1cc(/C=C2\C(=O)N(c3ccc(C(N)=O)cc3)N=C2C)ccc1OC(=O)c1cccs1	none
O=C(N/N=C/c1ccc(Cl)cc1)c1cc2c(s1)-c1ccccc1CC2	Wee1 degr inh 26 | Wee1 degr conf inactive
CC(=O)Nc1nnc(CCN2CCCCC2)s1	none
COc1ccc(-c2ccc(SCC(=O)Nc3cccc(C(C)=O)c3)nn2)cc1OC	Wee1 degr inh 12 | Wee1 degr conf inactive
CCCN(CC1CC1)C(=O)CSc1nnc(-c2cc(-c3cccs3)nc3ccccc23)o1	Wee1 degr inh 19 | Wee1 degr conf inactive
O=CN1CCN(C(=O)c2ccc(-c3nc4ccccc4s3)s2)CC1	Wee1 degr inh 17 | Wee1 degr conf inactive
Cc1ccc(C(=O)Nc2cc(=O)n(C)c(=O)n2C)cc1C	none
CCN(CCNS(=O)(=O)c1ccc2c(c1)oc(=O)n2C)c1ccccc1	none
Cc1nnc(SCc2nc3sc4c(c3c(=O)[nH]2)CCCC4)[nH]c1=O	none
O=C(c1ccc(Br)o1)N1CCN(c2ccc3nnc(-c4ccccc4)n3n2)CC1	Wee1 degr inh 14 | Wee1 degr conf inactive
